Experimental findings from ChEMBL document CHEMBL4251659, “Anti-Influenza Triterpene Saponins from the Bark of Burkea africana” (J Nat Prod, 2018) are described below.

The structures appear in SMILES notation.

In one data set the test system is Influenza A virus H3N2. In words: Antiviral activity against Influenza A virus H3N2 A/Hong Kong/68 infected in MDCK cells assessed as inhibition of virus-induced cytopathic effect after 48 hrs. It is filed as functional, organism-based. Put shortly: (§1)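 Run on 2-day-old confluent MDCK monolayers. Test concentrations reached a maximum of 100 μM for pure compounds and 100 μg/mL for extracts or fractions. Virus input gave complete CPE at 48 h post-infection, when inhibition was scored. Each concentration was tested twice. IC50 (50% inhibition of virus-induced CPE) is the mean of at least three experiments.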

The test system of the next data set is Influenza A virus. In words: Antiviral activity against Influenza A virus H1N1 A/Jena/8178/09 infected in MDCK cells assessed as inhibition of virus-induced cytopathic effect after 48 hrs. Format: functional, organism-based. In short, it runs like this: as §1
For orientation: Protection from cytopathic effect is a common read-out in antiviral testing.

Data set [1] is described as follows: Selectivity index, ratio of CC50 for MDCK cells to IC50 for Influenza A virus H3N2 A/Hong Kong/68 infected in MDCK cells. Format: toxicity, cell-based. The settings on record: dog, read-out: Ratio CC50/IC50. Put shortly: (§2)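 SI was calculated as CC50/IC50. CC50 was measured on 2-day-old confluent MDCK monolayers 72 h after sample addition, at a maximum of 100 μM for compounds or 100 μg/mL for extracts or fractions, with each concentration tested twice. IC50 came from the 48 h CPE inhibition assay. Both are means of at least three experiments.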

Data set [2] in a line: Selectivity index, ratio of CC50 for MDCK cells to IC50 for Influenza A virus H1N1 A/Jena/8178/09 infected in MDCK cells. The conditions noted are these: dog, read-out: Ratio CC50/IC50. Format: toxicity, cell-based. In short, it runs like this: as §2

For `C=C(C)[C@@H]1CC[C@]2(C(=O)O)CC[C@]3(C)[C@H](CC[C@@H]4[C@@]5(C)C[C@@H](O)[C@H](O[C@@H]6O[C@H](CO)[C@@H](O)[C@H](O)[C@H]6O[C@@H]6OC[C@@H](O)[C@H](O)[C@H]6O)C(C)(C)[C@@H]5CC[C@]43C)[C@@H]12`, in the data set with Influenza A virus H3N2, the IC50 entry is listed as “Not Active”.
In the case of `C[C@H]1O[C@@H](O[C@H]2[C@H](O)[C@@H](O[C@@H]3OC[C@@H](O)[C@H](O)[C@H]3O)[C@H](O[C@H]3[C@H](O)C[C@]4(C)[C@H]5CC=C6[C@@H]7CC(C)(C)CC[C@]7(C(=O)O)CC[C@@]6(C)[C@]5(C)CC[C@H]4C3(C)C)O[C@@H]2CO)[C@@H](O)[C@@H](O)[C@@H]1O`, the IC50 result in the data set with Influenza A virus was “Not Active”.
For `CC1(C)C[C@H]2C3=CC[C@@H]4[C@@]5(C)CC[C@H](O)C(C)(C)[C@@H]5CC[C@@]4(C)[C@]3(C)CC[C@@]2(C(=O)O)C[C@H]1OC(=O)/C=C/c1ccccc1`, the selectivity ratio in data set [1] is > 11; in data set [2], > 15.
As to `C=C(C)[C@@H]1CC[C@]2(C(=O)O)CC[C@]3(CO)[C@H](CC[C@@H]4[C@@]5(C)C[C@@H](O)[C@H](O[C@@H]6O[C@H](CO)[C@@H](O)[C@H](O)[C@H]6O[C@@H]6O[C@H](CO)[C@@H](O)[C@H](O)[C@H]6O)C(C)(C)[C@@H]5CC[C@]43C)[C@@H]12`, the IC50 result in the data set with Influenza A virus H3N2 is recorded as “Not Active”.
The same measure, in the same setting: as for `C=C(C)[C@@H]1CC[C@]2(C(=O)O)CC[C@]3(CO)[C@H](CC[C@@H]4[C@@]5(C)C[C@@H](O)[C@H](O)C(C)(C)[C@@H]5CC[C@]43C)[C@@H]12`, the entry is “Not Active”.
Turning to `C=C(C)[C@@H]1CC[C@]2(C(=O)O)CC[C@]3(CO)[C@H](CC[C@@H]4[C@@]5(C)C[C@@H](O)[C@H](O[C@@H]6O[C@H](CO)[C@@H](O)[C@H](O)[C@H]6O[C@@H]6OC[C@@H](O)[C@H](O)[C@H]6O)C(C)(C)[C@@H]5CC[C@]43C)[C@@H]12`, the IC50 entry with Influenza A virus H3N2 and with Influenza A virus was “Not Active” each time.
As for `CC1(C)C[C@H]2C3=CC[C@@H]4[C@@]5(C)C[C@@H](O)[C@H](O)C(C)(C)[C@@H]5CC[C@@]4(C)[C@]3(C)CC[C@@]2(C(=O)O)C[C@H]1OC(=O)/C=C/c1ccccc1`, the selectivity ratio is > 9 in data set [1] and > 14 in data set [2].
In the case of `C=C(C)[C@@H]1CC[C@]2(C(=O)O)CC[C@]3(C)[C@H](CC[C@@H]4[C@@]5(C)C[C@@H](O)[C@H](O)C(C)(C)[C@@H]5CC[C@]43C)[C@@H]12` [ALPHITOLIC ACID], the IC50 result in the data set on Influenza A virus H3N2 and in the data set on Influenza A virus was “Not Active” each time.
Regarding `CC1(C)CC[C@]2(C(=O)O)CC[C@]3(C)C(=CC[C@@H]4[C@@]5(C)C[C@@H](O)[C@H](O)C(C)(C)[C@@H]5CC[C@]43C)[C@@H]2C1` [MASLINIC ACID], the IC50 result in the data set with Influenza A virus H3N2 and with Influenza A virus was “Not Active” throughout.
